What was measured:
Assay type in all cases: functional
Mus musculus [1] = test: Evaluation of hypothermia (after 1h) resulting from iv administration of compound at dose 30 mg/kg
Procedure, shortened: (§1)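 Male ICR mice (22-30 g), housed in the laboratory 24 h before treatment; ambient 21-24 °C recorded. Rectal temperature was taken by thermistor probe (inserted 25 mm) just before iv injection of vehicle or drug (0.1 mL/10 g), then at 10-min intervals to 60 min. Value is the pre-injection minus 60-min temperature difference. At least six mice per dose.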

Mus musculus [2] = test: Evaluation of hypothermia (after 1h) resulting from iv administration of compound at dose 20 mg/kg; procedure, shortened: as §1
Mus musculus [3] = test: Evaluation of hypothermia (after 1h) resulting from iv administration of compound at dose 10 mg/kg; procedure, shortened: as §1
Mus musculus [4] = test: Evaluation of hypothermia (after 1h) resulting from iv administration of compound at dose 60 mg/kg; procedure, shortened: as §1
Mus musculus [5] = test: Evaluation of spontaneous activity administered by iv route in mice
Procedure, shortened: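 Male ICR mice (22-30 g), housed 24 h before treatment. Given vehicle or drug iv (0.1 mL/10 g), then immediately placed singly in photocell activity chambers; beam interruptions counted for 10 min. Counts expressed as percent of vehicle control. ED50 (mg/kg) with 95% confidence limits by Litchfield-Wilcoxon method. At least six mice per dose.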

Mus musculus [6] = test: Evaluation of hypothermia (after 1h) resulting from iv administration of compound at dose 40 mg/kg; procedure, shortened: as §1
Mus musculus [7] = test: Evaluation of hypothermia (after 1h) resulting from iv administration of compound at dose 100 mg/kg; procedure, shortened: as §1
Mus musculus [8] = test: Evaluation of hypothermia (after 1h) resulting from iv administration of compound at dose 5 mg/kg; procedure, shortened: as §1

Question: How did the Hypothermic effect (Mus musculus [1]) turn out when `CCCCCc1cc(O)c2c(c1)OC(C)(C)[C@@H]1CC=C(Cc3ccccc3)CC21` (stereo partly drawn) was run?
Answer: 1.1

Question: What about the Hypothermic effect (Mus musculus [2]) of the same compound?
Answer: 0.9

Question: And the Hypothermic effect (Mus musculus [3])?
Answer: 1.3

Question: What about the Hypothermic effect (Mus musculus [4]) of the same compound?
Answer: 1.5

Question: What about the ED50 (Mus musculus [5]) of the same compound?
Answer: 32 mg/kg

Question: With `CCCCCc1cc(O)c2c(c1)OC(C)(C)[C@@H]1CC=C(C(C)C)CC21` (stereo partly drawn) as the compound, how does the Hypothermic effect (Mus musculus [1]) read?
Answer: 0.8

Question: What about the Hypothermic effect (Mus musculus [2]) of the same compound?
Answer: 1.2

Question: What about the Hypothermic effect (Mus musculus [4]) of the same compound?
Answer: 1.3

Question: What about the ED50 (Mus musculus [5]) of the same compound?
Answer: 26 mg/kg

Question: For `CCCCCc1cc(O)c2c(c1)OC(C)(C)[C@@H]1CC=C(C(O)CC)CC21` (stereo partly drawn), which Hypothermic effect (Mus musculus [1]) is on record?
Answer: -0.2

Question: What about the Hypothermic effect (Mus musculus [3]) of the same compound?
Answer: 0.4

Question: What about the Hypothermic effect (Mus musculus [4]) of the same compound?
Answer: 1.3

Question: What about the ED50 (Mus musculus [5]) of the same compound?
Answer: 39 mg/kg

Question: How did the Hypothermic effect (Mus musculus [1]) turn out when `CCCCCc1cc(O)c2c(c1)OC(C)(C)[C@@H]1CC=C(C(C)O)CC21` (stereo partly drawn) was run?
Answer: 0.8

Question: And the Hypothermic effect (Mus musculus [2])?
Answer: 0

Question: And the ED50 (Mus musculus [5])?
Answer: 27 mg/kg

Question: And the Hypothermic effect (Mus musculus [6])?
Answer: 1.3

Question: With `CCCCCc1cc(O)c2c(c1)OC(C)(C)[C@@H]1CC=C(CCCC)CC21` (stereo partly drawn) as the compound, how does the Hypothermic effect (Mus musculus [1]) read?
Answer: 4.3

Question: What about the Hypothermic effect (Mus musculus [3]) of the same compound?
Answer: 0.3

Question: What about the Hypothermic effect (Mus musculus [4]) of the same compound?
Answer: 5

Question: What about the ED50 (Mus musculus [5]) of the same compound?
Answer: 32 mg/kg

Question: What does the source list for `CCCCCc1cc(O)c2c(c1)OC(C)(C)[C@@H]1CC=C(c3ccccc3)CC21` (stereo partly drawn)?
Answer: Hypothermic effect (Mus musculus [1]): 1.6; Hypothermic effect (Mus musculus [7]): 2.2; Hypothermic effect (Mus musculus [4]): 0.3; ED50 (Mus musculus [5]): 67 mg/kg

Question: With `CCCCCc1cc(O)c2c(c1)OC(C)(C)[C@@H]1CC=C(CCc3ccccc3)CC21` (stereo partly drawn) as the compound, how does the Hypothermic effect (Mus musculus [1]) read?
Answer: 0.3

Question: What about the Hypothermic effect (Mus musculus [4]) of the same compound?
Answer: 0.9

Question: And the ED50 (Mus musculus [5])?
Answer: 43 mg/kg

Question: What about the Hypothermic effect (Mus musculus [6]) of the same compound?
Answer: 0.3

Question: For `CCCCCc1cc(O)c2c(c1)OC(C)(C)[C@@H]1CC=C(C)CC21` (stereo partly drawn), which Hypothermic effect (Mus musculus [8]) is on record?
Answer: 0.9

Question: What about the Hypothermic effect (Mus musculus [2]) of the same compound?
Answer: 3.4

Question: What about the Hypothermic effect (Mus musculus [3]) of the same compound?
Answer: 1

Question: What about the ED50 (Mus musculus [5]) of the same compound?
Answer: 7.1 mg/kg

Source: ChEMBL document CHEMBL1122641, “Synthesis and pharmacological activity of some 9-substituted delta 8-tetrahydrocannabinol analogues” (1984)
